Activity calls are given as the source filed them.

Data set [1] relates to SW480. As to the kind of experiment: Antiproliferative activity against human SW480 cells incubated for 72 hrs by CCK8 assay. Particulars: SW480, 72 h.
A further data set relates to HCT-116. In words: Antiproliferative activity against human HCT116 cells incubated for 72 hrs by CCK8 assay. Particulars: HCT-116, 72 h.
Data set [2] has as its system SW480. As to the kind of experiment: Induction of apoptosis in human SW480 cells assessed as late apoptotic cells level at 40 uM incubated for 24 hrs by propidium iode and annexin V-FITC staining based flow cytometry (reference value: 4.46%). It counts as functional. In general terms: In flow cytometry, cells or beads pass a laser one at a time.
The nature of data set [3]: Toxicity in BALB/C nude mouse xenografted with human SW480 cells assessed as induction of body weight loss at 50 mg/kg, ip dosed once daily for 12 consecutive days. It counts as organism-based. The conditions noted are these: in vivo. The essentials: (§1)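 SW480 xenografts in nude mice, dosed intraperitoneally once a day for 12 consecutive days and compared with a vehicle group. Tumor growth followed over time and expressed as TGI, with data as mean ± standard deviation and significance by P value. Body weight and adverse effects were monitored throughout the study.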
Background: A xenograft is tissue or cells of one species grown in another, often human tumour cells in immunodeficient mice.

In data set [4] the test system is SW480. In words: Induction of apoptosis in human SW480 cells assessed as necrotic cells level at 40 uM incubated for 24 hrs by propidium iode and annexin V-FITC staining based flow cytometry (reference value: 2.79%). It counts as functional.
Data set [5] concerns SW480. As to the kind of experiment: Induction of apoptosis in human SW480 cells assessed as early apoptotic cells level at 40 uM incubated for 24 hrs by propidium iode and annexin V-FITC staining based flow cytometry (reference value: 1.76%). It counts as functional.
A short description of data set [6]: Toxicity in BALB/C nude mouse xenografted with human SW480 cells assessed as induction of adverse effects at 50 mg/kg, ip dosed once daily for 12 consecutive days. Particulars: in vivo. It counts as organism-based. The gist of the method:
as §1

Data set [7] relates to SW480. In words: Antitumor activity against human SW480 cells xenografted in BALB/C nude mouse assessed as tumor growth inhibition at 50 mg/kg, ip dosed once daily for 12 consecutive days relative to control. The conditions noted are these: read-out: TGI. It counts as functional. The gist of the method: as §1
The test system of data set [8] is Mus musculus. As to the kind of experiment: In-vivo protac activity at cereblon/PDE6D in BALB/C nude mouse xenografted with human SW480 cells assessed as decrease in PDEdelta level at 50 mg/kg, ip dosed once daily for 12 consecutive days by immunofluorescence assay. It counts as functional, organism-based. The essentials:
(§2)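 Tumor tissue from SW480-transplanted nude mice analysed by immunofluorescence for PDEδ, RAS and p-Akt protein expression.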

Data set [9] in a line: Tmax in Sprague-Dawley rat at 50 mg/kg, ip measured after 0.083 to 24 hrs by LC-MS/MS analysis. It counts as ADME, organism-based. Particulars: in vivo. The gist of the method:
(§3)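 Rats given the compound intraperitoneally at 50 mg/kg, with drug levels measured in plasma over time. The concentration–time profile gave half-life, Cmax and AUC.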

Data set [10] is described as follows: Clearance in Sprague-Dawley rat at 50 mg/kg, ip measured after 0.083 to 24 hrs by LC-MS/MS analysis. Particulars: in vivo. It counts as ADME, organism-based. The essentials: as §3
Data set [11] is described as follows: AUC (0 to infinity) in Sprague-Dawley rat at 50 mg/kg, ip measured after 0.083 to 24 hrs by LC-MS/MS analysis. It counts as ADME, organism-based. The arrangement: dose 50 mg/kg, route intraperitoneal, time infinity. Particulars: in vivo. The essentials: as §3
The subject of data set [12] is SW480. As to the kind of experiment: Induction of apoptosis in human SW480 cells assessed as early apoptotic cells level at 20 uM incubated for 24 hrs by propidium iode and annexin V-FITC staining based flow cytometry (reference value: 1.76%). It counts as functional.
Data set [13] concerns SW480. As to the kind of experiment: Induction of apoptosis in human SW480 cells assessed as necrotic cells level at 20 uM incubated for 24 hrs by propidium iode and annexin V-FITC staining based flow cytometry (reference value: 2.79%). It counts as functional.
A short description of data set [14]: Cmax in Sprague-Dawley rat at 50 mg/kg, ip measured after 0.083 to 24 hrs by LC-MS/MS analysis. It counts as ADME, organism-based. The arrangement: dose 50 mg/kg, route intraperitoneal. Particulars: in vivo. The gist of the method:
as §3

The subject of data set [15] is Mus musculus. In words: In-vivo protac activity at cereblon/PDE6D in BALB/C nude mouse xenografted with human SW480 cells assessed as decrease in p-Akt level at 50 mg/kg, ip dosed once daily for 12 consecutive days by immunofluorescence assay. It counts as functional, organism-based. The essentials:
as §2

A short description of data set [16]: Half life in Sprague-Dawley rat at 50 mg/kg, ip measured after 0.083 to 24 hrs by LC-MS/MS analysis. It counts as ADME, organism-based. Particulars: in vivo. The essentials: as §3
The nature of data set [17]: Permeability in human Caco2 cells. The conditions noted are these: caco-2. It counts as ADME, cell-based. (In general: Caco-2 cells form a polarised layer with tight junctions and transporters.)
The test system of the next data set is MIA PaCa-2. In words: Antiproliferative activity against human MIAPaCa2 cells incubated for 72 hrs by CCK8 assay. It counts as functional, cell-based.
The test system of data set [18] is SW480. As to the kind of experiment: Antiproliferative activity against human SW480 cells incubated for 72 hrs in presence of 30 uM pomalidomide by CCK8 assay. The conditions noted are these: SW480, 72 h.
Data set [19] concerns SW480. As to the kind of experiment: Induction of apoptosis in human SW480 cells assessed as late apoptotic cells level at 20 uM incubated for 24 hrs by propidium iode and annexin V-FITC staining based flow cytometry (reference value: 4.46%). It counts as functional.

`Cc1ccc(-n2nc3c(=O)n(CCCC(=O)NCCCCCCCCNc4cccc5c4C(=O)N(C4CCC(=O)N(C)C4=O)C5=O)nc(C)c3c2C)cc1` (stereo unspecified): the IC50 (usually the point on the concentration scale where inhibition reaches its midpoint) in the data set on SW480 [1] came to 70 µM.

Turning to `Cc1ccc(-n2nc3c(=O)n(CCCC(=O)NCCCCNc4cccc5c4C(=O)N(C4CCC(=O)NC4=O)C5=O)nc(C)c3c2C)cc1` (stereo unspecified), the IC50 in the data set on HCT-116 came out at 51 µM; with SW480 [1], 76 µM.

On to `Cc1ccc(-n2nc3c(=O)n(CCCC(=O)NCCCCCCCNc4cccc5c4C(=O)N(C4CCC(=O)NC4=O)C5=O)nc(C)c3c2C)cc1` (stereo unspecified), for which the IC50 with HCT-116 is 20 µM; in the data set with SW480 [1] it was 12 µM.

In the case of `Cc1ccc(-n2nc3c(=O)n(CCCC(=O)NCC(C)c4ccccc4)nc(C)c3c2C)cc1` (stereo unspecified), the IC50 in the data set on HCT-116 stood at 74 µM; with SW480 [1] it was 56 µM. The Activity in the data set with SW480 [2] is listed as 8.61%; in [3], “Non-Toxic”; with SW480 [4], 2.44%; in the data set on SW480 [5], 2.49%; in data set [6], “Non-Toxic”. Also, the inhibition in vivo at 50 mg/kg in the data set with SW480 [7] was 24%. Further, the outcome in the data set on Mus musculus [8] was inactive.

Turning to `Cc1ccc(-n2nc3c(=O)n(CCCC(=O)NCCCCCCCCNc4ccc5c(c4)C(=O)N(C4CCC(=O)NC4=O)C5=O)nc(C)c3c2C)cc1` (stereo unspecified), it took 7 µM to reach half-maximal inhibition in the data set on SW480 [1] (IC50).

For the molecule `Cc1ccc(-n2nc3c(=O)n(CCCC(=O)NCCCNc4cccc5c4C(=O)N(C4CCC(=O)NC4=O)C5=O)nc(C)c3c2C)cc1` (stereo unspecified), the figures for the IC50 in the data set on HCT-116 and with SW480 [1] were 68 µM and 81 µM, respectively.

With `Cc1ccc(-n2nc3c(=O)n(CCCC(=O)NCCOCCOCCNc4cccc5c4C(=O)N(C4CCC(=O)NC4=O)C5=O)nc(C)c3c2C)cc1` (stereo unspecified), the IC50 turned out to be 25 µM with HCT-116 and 58 µM with SW480 [1].

In the case of `Cc1ccc(-n2nc3c(=O)n(CCCC(=O)NCCCOCCOCCOCCCNc4cccc5c4C(=O)N(C4CCC(=O)NC4=O)C5=O)nc(C)c3c2C)cc1` (stereo unspecified), the IC50 in the data set on HCT-116 amounted to 23 µM; in the data set on SW480 [1], 26 µM.

For the molecule `Cc1ccc(-n2nc3c(=O)n(CCCC(=O)NCCCCCCNc4cccc5c4C(=O)N(C4CCC(=O)NC4=O)C5=O)nc(C)c3c2C)cc1` (stereo unspecified), the IC50 in the data set with HCT-116 was determined as 19 µM; with SW480 [1], 15 µM.

Consider `Cc1ccc(-n2nc3c(=O)n(CCCC(=O)NCCCCCNc4cccc5c4C(=O)N(C4CCC(=O)NC4=O)C5=O)nc(C)c3c2C)cc1` (stereo unspecified), for which the values for the IC50 in the data set on HCT-116 and in the data set on SW480 [1] were 32 µM and 17 µM, respectively.

`Cc1ccc(-n2nc3c(=O)n(CCCC(=O)NCCCCCCCCNc4cccc5c4C(=O)N(C4CCC(=O)NC4=O)C5=O)nc(C)c3c2C)cc1` (stereo unspecified): the IC50 with HCT-116 turned out to be 8 µM; with SW480 [1] it was 8 µM; in the data set on SW480 [18] it was 71 µM. Also, the Activity with SW480 [2] is 2.95%; in data set [3], “Non-Toxic”; with SW480 [4], 0.37%; with SW480 [12] it was 36.25%; with SW480 [13] it was 0.9%; with SW480 [5] it was 62.58%. Moreover, the Activity result is “Non-Toxic” in [6] and 2.06% with SW480 [19]. Moreover, in data set [9], the Tmax (commonly the time at which the peak concentration occurs) was 1.67 h. Moreover, the CL/F (in general, clearance divided by bioavailability, as obtained after extravascular dosing) in [10] was 179 mL/min/kg. Also, the AUC(0-inf) (commonly total exposure, with the tail of the curve extrapolated) in data set [11] was determined as 4710 ng·h/mL. Besides, in data set [14], the Cmax (usually the maximum level reached in the sampled fluid or tissue) turned out to be 564 ng/mL. Further, in the data set on SW480 [7], the inhibition in vivo at 50 mg/kg came to 43%. Further, the outcome with Mus musculus [15], in the data set with MIA PaCa-2 and in the data set on Mus musculus [8] was Active. The half-life (commonly the time needed for the level to fall by half in the phase considered) in [16] is 5.11 h. Further, the permeability result in [17] is “Impermeable”.

Values taken from ChEMBL document CHEMBL4616722, “Discovery of Novel PDEδ Degraders for the Treatment of KRAS Mutant Colorectal Cancer” (J Med Chem, 2020).
